Measurements from different studies.
Each line is one published result; the experiments were not run side by side.
Target: TRAF2 and NCK-interacting protein kinase (TNIK, Homo sapiens, UniProt Q9UKE5)

Cn1c2c(c3ccc(Cl)c(Cl)c31)C(C#N)C1(CCNCC1)NC2=O (racemic)
ΔTm (thermal stability, DSF; 10 µM): -0.1 °C

C=CC(=O)Nc1cc(Nc2nccc(Nc3cc(Cl)c(F)cc3C(C)(C)O)n2)c(OC)cc1N1CC[C@@H](N(C)C)C1
inhibition (enzyme activity, inhibitor; 1 µM): 47%

COc1cc(Cl)c(C(=O)N[C@@H](CN[C@H]2CC[C@@H](N)CC2)Cc2ccc(C#N)cc2)cc1-c1ccc(CN[C@H](C)c2ccc(C)cc2)o1
remaining activity (enzyme activity, inhibitor; 1 µM): 100%

O=C(O)[C@H]1[C@H](Cn2nnc3ccccc3c2=O)CC[C@@H]1C(=O)c1ccc(OCCC2CCOCC2)cc1
remaining binding (cell-free assay, competition with immobilised ligand; 1 µM): 84%

Cn1c2c(c3ccc(Cl)c(Cl)c31)C(C#N)C1(CCOCC1)NC2=O (stereo not drawn)
ΔTm (thermal stability, DSF; 10 µM): -0.1 °C

CC(C)(O)[C@H]1CC[C@H](Nc2ccc3ncc(-c4cccc(C(F)(F)F)c4)n3n2)CC1
remaining activity (enzyme activity, inhibitor; 1 µM): 96.9%

Cc1sc(C(=O)NC2COC2)cc1-n1cc(NC(=O)Nc2c(F)cccc2Cl)cn1
remaining activity (enzyme activity, inhibitor; 10 µM): 94.5%

CN1CCN(c2cnc3c(C4CCN(C(=O)c5ccc(OC(F)(F)F)cc5N)CC4)ncnc3c2)CC1
remaining binding (cell-free assay, competition with immobilised ligand; 1 µM): 100%

Cn1c2c(c3ccc(Cl)c(Cl)c31)C(C#N)C1(CCN(C(=O)OC(C)(C)C)CC1)NC2=O (racemic)
ΔTm (thermal stability, DSF; 10 µM): -0.1 °C

CNC(=O)c1cc2c(Oc3ccc(NC(=O)C4(C(=O)Nc5ccc(F)cc5)CC4)cc3)ccnc2cc1OC
inhibition (enzyme activity, inhibitor, radiometric; 1 µM): 73%

N#CC1c2c([nH]c3c(Cl)c(Cl)ccc23)C(=O)NC12CCCCC2 (racemic)
ΔTm (thermal stability, DSF; 10 µM): 0 °C

Cn1cnc(Br)c1C1=CN(c2ncnc3[nH]cnc23)CCS1
inhibition (enzyme activity, inhibitor, radiometric; 50 nM): 21.5%

COc1ccc2cc(OCC3(C(=O)O)CN(C(=O)c4ccc(F)cc4)C3)ccc2c1
remaining binding (cell-free assay, competition with immobilised ligand; 1 µM): 61%

CCCCNc1ncc2c(-c3ccc(F)cc3)nn(C[C@H]3CC[C@H](N)CC3)c2n1
inhibition (target engagement in cells, inhibitor, chemoproteomics; 20 mM): 62.6%

O=C(CSc1nc2nccnc2c(=O)n1CCc1ccccc1)Nc1nccs1
inhibition (enzyme activity, inhibitor; 10 µM): -4%

C[C@@H]1CN(c2cc(-c3nn(C)c4ccc(OC5(C)CC5)cc34)ncn2)C[C@H](C)O1
remaining binding (cell-free assay, competition with immobilised ligand; 1 µM): 80%

CN1CCC2(CC1)NC(=O)c1c(c3ccc(Cl)c(Cl)c3n1C)C2C#N (racemic)
ΔTm (thermal stability, DSF; 10 µM): 0 °C

Cn1cc(Cl)c2c(Oc3c(F)cc(Nc4cc(Cl)nc(N)n4)cc3F)ccnc21
remaining binding (cell-free assay, competition with immobilised ligand; 0.1 µM): 96%

Cn1c2c(c3ccc(Cl)c(Cl)c31)C(C#N)C1(CCCCC1)NC2=O (racemic)
ΔTm (thermal stability, DSF; 10 µM): 0 °C

CN(C)c1ncnc(-c2ccc3nc(Nc4cc(CN5CCN(C(=O)CC(F)(F)F)CC5)ccn4)[nH]c3c2)c1Cl
remaining binding (cell-free assay, competition with immobilised ligand; 1 µM): 53%

Cc1ccc(C(=O)Nc2ccc(CN3CCN(C)CC3)c(C(F)(F)F)c2)cc1C#Cc1cnc2cccnn12
remaining activity (enzyme activity, inhibitor; 23.5 nM): 34%
